# High-throughput results (PubChem BioAssay)
# MC4R barr agon – human MC4R agonism via beta-arrestin. U2OS MC4R beta-arrestin complementation, luminescence; percent of melanotan II response, DMSO zero. activation, % at 8.9 µM. P32245. 0.98% of 360,000 active;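 active = activation above a per-plate cutoff, the mean activation of sample wells on that plate plus 3 SD, cut at about 8% in these data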
# Target sequence (P32245 whole entry, looked up): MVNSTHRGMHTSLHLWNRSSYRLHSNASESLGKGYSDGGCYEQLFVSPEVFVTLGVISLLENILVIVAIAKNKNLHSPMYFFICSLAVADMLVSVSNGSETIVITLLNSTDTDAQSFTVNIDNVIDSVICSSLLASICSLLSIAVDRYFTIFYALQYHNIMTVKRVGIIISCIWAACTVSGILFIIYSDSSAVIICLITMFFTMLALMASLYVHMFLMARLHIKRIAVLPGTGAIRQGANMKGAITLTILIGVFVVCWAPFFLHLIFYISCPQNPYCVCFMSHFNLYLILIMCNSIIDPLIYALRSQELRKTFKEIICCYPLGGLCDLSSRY
# EBI2 block – blocks human EBI2 receptor beta-arrestin signaling; inhibition, % at 5 µM; 0.81% of 360,000 active; EBI2 beta-arrestin recruitment, luminescence, 7a,25-OHC stimulated; in the data active = inhibition above about 38%;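 also: enzyme fragment complementation signal reports receptor beta-arrestin coupling in cells; 0% = agonist plus DMSO wells and 100% = wells without agonist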
# MC4R antagonist – blocks human MC4R cAMP signaling. P32245. 0.48% of 360,000 active. MC4R-expressing cells, MTII-stimulated cAMP, LANCE TR-FRET. inhibition, % at 6.5 µM;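 active = inhibition above its plate's cutoff, the mean of tested wells on that plate plus 3 SD, cut at about 29% in these data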;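 also: 0% = Melanotan II alone and 100% = Melanotan II plus saturating MCL0020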
#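 system = U2OS cells with stable human MC4R expression | also added = Melanotan II challenge after compound preincubation | dosing = one concentration, 6.5 µM nominal | incubation = compound 30 min, challenge 1 h, detection 1 h | measured by = TR-FRET with Eu-cAMP and labeled anti-cAMP, 671 nm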
# Myeloid diff MLP – myeloid differentiation induction. 1% of 360,000 active. AID 624256. ER-HoxA9 myeloid progenitors, lysozyme-GFP differentiation, flow cytometry. calls only at 10 µM;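 active = normalized GFP-positive differentiation at or above the plate's own cutoff, the solvent-only control mean plus 3 SD; inconclusive = no clear call, values can overlap the other calls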;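 also: cells exposed to compound for four days before flow analysis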
# Granule exo inh – lytic granule exocytosis inhibition; 0.66% of 360,000 active; TALL-104 LAMP-1 surface exposure, flow cytometry; cells stimulated with thapsigargin and PMA; inhibition, % at 10 µM; AID 651702;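 active = inhibition above about 55%, limit read from the data; inconclusive = no clear call, values can overlap the other calls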
# U2OS cAMP counter – counter-screen for MC4R antagonists: nonselective cAMP signaling inhibitors; 26% of 1,600 active; inhibition, % at 6.5 µM; parental U2OS, forskolin cAMP, LANCE TR-FRET; shares compounds with MC4R antagonist;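 active = mean inhibition over triplicates above the low-control well mean plus 3 SD, set per campaign, cut at about 13% in these data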;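 also: signal is single emission at 671 nm which falls as cellular cAMP rises; 0% = forskolin-stimulated wells and 100% = buffer without forskolin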
# MC4R antag conf – human MC4R cAMP antagonism confirmation; shares compounds with MC4R antagonist; MC4R-expressing cells, MTII-stimulated cAMP, TR-FRET; inhibition, % at 6.5 µM; 27% of 1,600 active; AID 602195; in the data active = inhibition above about 29%;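 also: 0% = agonist stimulated wells alone and 100% = agonist stimulated wells plus saturating reference antagonist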
# Active calls of the source: *; i = inactive; ? = inconclusive; nt = not tested or not shown; + = active, no number. Shown are actives, neighbours in structure and some others; about 3.7% of the full set was active somewhere.
SMILES,MC4R barr agon,EBI2 block,MC4R antagonist,Myeloid diff MLP,Granule exo inh,U2OS cAMP counter,MC4R antag conf
CCOc1ccc(N(CC(=O)NCCc2ccccc2)S(=O)(=O)c2ccccc2)cc1,0,7,4,i,31,nt,nt
CC(C)(CNC(=O)c1ccc([N+](=O)[O-])c(Cl)c1)CNC(=O)c1ccc([N+](=O)[O-])c(Cl)c1,-2,-1,31*,i,9,9,44*
O=C1CCCC[C@@H](O)[C@H](O)C[C@H](c2ccccc2)O1,nt,-21,nt,i,-10,nt,nt
COc1ccc(/C=C/C(=O)O)cc1S(=O)(=O)N1CCC(C)CC1,-1,3,0,i,0,nt,nt
O=S(=O)(c1ccccc1)C1CON(Cc2ccccc2)C1c1ccccc1 (stereo not drawn),2,3,30*,i,-4,2,-9
CC(C)[C@H](NC(=O)c1ccccc1Cl)C(=O)Nc1nc(-c2ccccn2)cs1,-2,-9,5,i,-1,nt,nt
CCOC(=O)Cc1csc(NC(=O)CCN2C(=O)c3cccc([N+](=O)[O-])c3C2=O)n1,1,-3,44*,i,-7,8,10
COc1ccc(C(=O)NC(=S)Nc2ccc(Cl)c(C(=O)O)c2)cc1,0,6,30*,i,-1,-5,-18
COC(=O)CSc1nc2ccccn2c(=O)c1C=O,0,4,31*,i,0,0,-10
O=C(CNC(=O)C(c1ccccc1)c1ccccc1)OCc1ccccc1,0,33,30*,i,5,13,19
OCC(O)C1OC(Oc2ccccc2)C(O)C(O)C1O (stereo not drawn),-2,-9,-2,i,-3,nt,nt
C[C@@H]1CN(Cc2nc(Cc3ccccc3F)no2)C[C@H](C)O1,1,-4,33*,i,-1,-3,-13
Cc1nc(N2CCCCC2)c2c(C)c(C(=O)Nc3ccccc3C(F)(F)F)sc2n1,2,6,6,i,-1,nt,nt
O=C(CSc1c2c(nc3cc(Cl)ccc13)CCCC2)NCCN1CCOCC1,-3,4,30*,i,1,3,24
CC(C)Oc1ccc(CN2CCCC(CO)(Cc3ccc(F)cc3)C2)cc1 (stereo not drawn),1,-7,16,i,35,nt,nt
COc1cc(C(=S)N2CCOCC2)ccc1OC(=O)c1ccc([N+](=O)[O-])cc1[N+](=O)[O-],-1,3,37*,i,4,6,28
COC(=O)[C@@]12C[C@@H](CC(=O)NCC34CC5CC(CC(C5)C3)C4)C(=O)N(Cc3ccco3)C1=CCC(C)(C)C2,nt,19,nt,i,18,nt,nt
O=C(O)CCn1c(-c2ccccn2)nc2ccccc21,1,-3,29*,i,3,-1,1
NC(=O)c1ccc(NCC2COc3ccccc3O2)c([N+](=O)[O-])c1 (stereo not drawn),-1,2,36*,i,2,-2,-3
COc1ccc(/C=C2\C(=O)N(c3c(Cl)cc(Cl)cc3Cl)N=C2NC(=O)c2cccc([N+](=O)[O-])c2)cc1,-1,15,32*,i,17,-1,7
O=C(CCCN1C(=O)/C(=C/c2cccs2)SC1=S)NNC(=O)c1ccncc1,1,9,7,i,-17,nt,nt
COc1ccc(NC(=O)Nc2cccc3c2O[C@H](CN(C)C(=O)Nc2ccc(C(F)(F)F)cc2)[C@@H](C)CN([C@H](C)CO)C3=O)cc1,0,4,35*,i,-4,1,19
O=C1c2cccc(NCCNCCO)c2C(=O)c2cccc(NCCNCCO)c21,-2,-5,-27,?,-17,nt,nt
O=C(COC(=O)c1ccc2c(=O)n3c(nc2c1)CCC3)Nc1ccc(OC(F)F)cc1,-3,4,30*,i,-2,5,17
O=C(c1ccc([N+](=O)[O-])cc1)N1CCc2ccccc2C1,2,-7,29*,i,-2,4,-3
SMILES,MC4R barr agon,EBI2 block,MC4R antagonist,Myeloid diff MLP,Granule exo inh,U2OS cAMP counter,MC4R antag conf
CN(C(=O)COC(=O)/C=C/c1ccc2ccccc2n1)C1CCS(=O)(=O)C1 (stereo not drawn),-1,-18,-8,i,10,nt,nt
COc1cc(C2CC(=O)Oc3c2c(=O)n(C)c2ccccc32)cc(OC)c1OC (stereo not drawn),-2,-4,38*,i,4,0,4
COc1ccc(-c2nc(CS(=O)CC(=O)NCCCN3CCOCC3)c(C)o2)cc1OC (stereo not drawn),1,-5,0,i,0,nt,nt
FC(F)(F)c1ccc(-c2cccc3c2C2CC3CCN2Cc2ccc3c(c2)OCO3)cc1 (stereo not drawn),nt,8,nt,i,0,nt,nt
Cc1ccccc1Nc1nnc(SCC2CCCCO2)s1 (stereo not drawn),-3,-3,-7,i,5,nt,nt
Cc1cc(N2CCN(C)CC2)nc(=S)[nH]1,-1,-4,29*,i,-3,0,-4
COC(=O)C1(C)CCc2cc(OC)ccc2C1=O (stereo not drawn),-3,-5,-5,i,11,nt,nt
CCOc1ccc(S(=O)(=O)N2CCC(C(=O)Nc3cccc(NC(C)=O)c3)CC2)cc1,1,10,4,i,4,nt,nt
